Measurements from ChEMBL document CHEMBL1134363 (J Med Chem, 2001).

What was measured:
[1] = molecular target: T1, Alpha-2A adrenergic receptor (Homo sapiens, UniProt P08913); assay: Binding affinity for human alpha-2 adrenergic receptor expressed in CHO cell; assay type: cell-based
T1 sequence (P08913 whole entry): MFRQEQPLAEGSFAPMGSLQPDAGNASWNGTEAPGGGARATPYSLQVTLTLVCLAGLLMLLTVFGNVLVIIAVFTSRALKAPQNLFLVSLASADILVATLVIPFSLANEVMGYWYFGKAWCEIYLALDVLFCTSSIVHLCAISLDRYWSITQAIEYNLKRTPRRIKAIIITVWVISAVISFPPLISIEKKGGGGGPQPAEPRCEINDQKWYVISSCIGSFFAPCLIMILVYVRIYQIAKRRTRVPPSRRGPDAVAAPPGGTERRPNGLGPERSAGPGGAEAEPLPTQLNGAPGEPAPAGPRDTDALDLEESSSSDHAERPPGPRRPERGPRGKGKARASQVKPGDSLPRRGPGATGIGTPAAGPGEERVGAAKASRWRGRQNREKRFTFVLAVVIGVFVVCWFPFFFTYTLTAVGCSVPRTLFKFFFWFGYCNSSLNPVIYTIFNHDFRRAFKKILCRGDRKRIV

[2] = molecular target: Sodium-dependent serotonin transporter (Rattus norvegicus, UniProt P31652); assay: In vitro binding affinity was determined against serotonin reuptake site of rat in presence of [3H]paroxetine radioligand
[3] = molecular target: T2, Alpha-2A adrenergic receptor (Homo sapiens) (UniProt P08913); assay: Antagonistic activity as [35S]GTP gamma-S binding at alpha-2a adrenergic receptor expressed in CHO cells; assay type: functional, cell-based
T2 sequence (whole entry): T1 sequence (P08913 whole entry)
Summary of the method: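 Membranes (40 μg/mL) from CHO cells stably expressing human α2A receptor, preincubated 30 min at room temperature with drug in 20 mM HEPES pH 7.4, 100 mM NaCl, 3 μM GDP, 3 mM MgCl2; 0.2 nM [35S]GTPγS added, 60 min room temperature, NA 10 μM as agonist. Nonspecific: 10 μM GTPγS. Filtration, scintillation counting; pKB from IC50 corrected for agonist concentration/EC50.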

[4] = molecular target: T3, Adrenergic receptor alpha-2 (Rattus norvegicus, UniProt P22086+P19328+P22909); assay: In vitro binding affinity against alpha-2 adrenergic receptor of rat in presence of [3H]-RX 821002 radioligand; assay type: protein assay
T3 sequence (P22086 whole entry): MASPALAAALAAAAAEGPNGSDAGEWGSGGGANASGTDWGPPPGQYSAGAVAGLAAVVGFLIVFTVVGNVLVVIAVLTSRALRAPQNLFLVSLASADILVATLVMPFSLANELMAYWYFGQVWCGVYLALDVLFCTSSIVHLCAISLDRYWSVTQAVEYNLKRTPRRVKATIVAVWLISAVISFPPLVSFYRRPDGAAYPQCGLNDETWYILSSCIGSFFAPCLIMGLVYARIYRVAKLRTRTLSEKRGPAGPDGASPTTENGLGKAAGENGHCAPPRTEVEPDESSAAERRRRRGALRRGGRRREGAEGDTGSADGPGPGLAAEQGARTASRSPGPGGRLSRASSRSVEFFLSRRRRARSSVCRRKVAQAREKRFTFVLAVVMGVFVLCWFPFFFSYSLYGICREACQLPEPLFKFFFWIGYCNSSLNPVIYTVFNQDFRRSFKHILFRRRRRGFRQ
T3 sequence (P19328 whole entry): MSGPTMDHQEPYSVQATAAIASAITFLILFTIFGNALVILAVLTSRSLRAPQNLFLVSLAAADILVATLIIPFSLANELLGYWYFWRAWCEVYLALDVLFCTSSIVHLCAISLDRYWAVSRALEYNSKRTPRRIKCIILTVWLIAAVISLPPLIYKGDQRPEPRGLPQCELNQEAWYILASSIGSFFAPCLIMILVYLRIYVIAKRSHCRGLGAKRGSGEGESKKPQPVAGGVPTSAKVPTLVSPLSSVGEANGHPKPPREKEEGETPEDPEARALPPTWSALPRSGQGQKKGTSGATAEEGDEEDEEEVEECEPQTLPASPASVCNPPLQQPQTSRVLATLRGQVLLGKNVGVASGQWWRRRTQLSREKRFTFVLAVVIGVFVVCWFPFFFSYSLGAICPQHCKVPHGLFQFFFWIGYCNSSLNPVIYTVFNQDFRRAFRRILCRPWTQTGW
T3 sequence (P22909 whole entry): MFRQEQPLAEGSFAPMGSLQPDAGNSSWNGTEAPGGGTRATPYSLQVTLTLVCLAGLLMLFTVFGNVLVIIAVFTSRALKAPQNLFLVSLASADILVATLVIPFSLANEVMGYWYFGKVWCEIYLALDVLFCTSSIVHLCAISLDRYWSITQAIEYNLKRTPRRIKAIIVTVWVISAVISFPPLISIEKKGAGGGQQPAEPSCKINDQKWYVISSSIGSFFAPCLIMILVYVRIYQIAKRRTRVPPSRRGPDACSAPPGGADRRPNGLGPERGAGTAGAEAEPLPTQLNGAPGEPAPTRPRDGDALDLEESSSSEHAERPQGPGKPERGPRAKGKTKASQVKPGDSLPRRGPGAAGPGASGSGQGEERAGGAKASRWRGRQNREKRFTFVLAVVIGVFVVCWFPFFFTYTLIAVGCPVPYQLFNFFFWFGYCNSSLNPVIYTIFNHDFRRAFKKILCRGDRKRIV

[5] = molecular target: Norepinephrine transporter (Rattus norvegicus, UniProt Q9WTR4); assay: In vitro binding affinity was determined against NA (noradrenaline) reuptake site of rat in presence of [3H]nisoxetine radioligand
[6] = molecular target: T4, Adrenergic receptor alpha-1 (Rattus norvegicus, UniProt P15823+P23944+P43140); assay: In vitro binding affinity against alpha-1 adrenergic receptor of rat in presence of [3H]-prazosin radioligand; assay type: protein assay
T4 sequence (P15823 whole entry): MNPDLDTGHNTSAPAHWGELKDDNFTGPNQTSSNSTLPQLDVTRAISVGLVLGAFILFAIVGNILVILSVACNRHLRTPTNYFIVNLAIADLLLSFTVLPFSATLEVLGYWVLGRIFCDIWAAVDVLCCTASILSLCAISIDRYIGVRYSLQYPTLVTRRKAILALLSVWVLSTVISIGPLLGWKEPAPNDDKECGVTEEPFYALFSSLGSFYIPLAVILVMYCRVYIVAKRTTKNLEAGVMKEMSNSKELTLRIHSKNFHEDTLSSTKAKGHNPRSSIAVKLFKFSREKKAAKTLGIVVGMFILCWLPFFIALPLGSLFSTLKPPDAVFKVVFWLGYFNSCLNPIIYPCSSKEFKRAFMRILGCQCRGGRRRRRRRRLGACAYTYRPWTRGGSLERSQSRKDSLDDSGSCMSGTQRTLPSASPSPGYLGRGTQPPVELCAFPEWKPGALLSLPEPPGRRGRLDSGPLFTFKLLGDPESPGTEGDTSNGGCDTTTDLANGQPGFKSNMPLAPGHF
T4 sequence (P23944 whole entry): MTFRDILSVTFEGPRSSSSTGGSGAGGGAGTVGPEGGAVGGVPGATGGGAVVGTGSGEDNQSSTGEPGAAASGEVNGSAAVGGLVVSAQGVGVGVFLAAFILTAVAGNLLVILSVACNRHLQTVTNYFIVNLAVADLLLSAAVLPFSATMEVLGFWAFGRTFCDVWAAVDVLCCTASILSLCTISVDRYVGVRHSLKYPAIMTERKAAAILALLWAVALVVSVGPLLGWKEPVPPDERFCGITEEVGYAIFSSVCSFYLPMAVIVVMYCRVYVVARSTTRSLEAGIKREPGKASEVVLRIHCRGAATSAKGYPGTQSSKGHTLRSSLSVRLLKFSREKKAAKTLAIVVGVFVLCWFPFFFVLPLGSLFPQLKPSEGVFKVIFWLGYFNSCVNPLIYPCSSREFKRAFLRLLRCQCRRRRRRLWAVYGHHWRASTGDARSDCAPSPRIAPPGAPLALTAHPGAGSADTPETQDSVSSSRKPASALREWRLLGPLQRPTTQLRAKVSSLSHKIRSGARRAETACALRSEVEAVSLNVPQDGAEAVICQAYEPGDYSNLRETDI
T4 sequence (P43140 whole entry): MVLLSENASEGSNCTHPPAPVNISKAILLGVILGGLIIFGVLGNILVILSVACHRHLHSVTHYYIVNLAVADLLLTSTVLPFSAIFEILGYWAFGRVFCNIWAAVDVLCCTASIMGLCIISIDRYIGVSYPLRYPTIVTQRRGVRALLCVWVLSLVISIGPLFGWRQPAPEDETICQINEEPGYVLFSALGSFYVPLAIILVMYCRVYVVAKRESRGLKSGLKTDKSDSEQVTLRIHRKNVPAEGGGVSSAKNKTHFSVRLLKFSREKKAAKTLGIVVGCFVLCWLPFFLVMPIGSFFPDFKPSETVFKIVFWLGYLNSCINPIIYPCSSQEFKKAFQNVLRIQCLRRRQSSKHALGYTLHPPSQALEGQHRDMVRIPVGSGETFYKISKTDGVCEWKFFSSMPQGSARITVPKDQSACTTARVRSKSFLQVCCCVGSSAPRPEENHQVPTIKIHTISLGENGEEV

Sodium-dependent serotonin transporter, sequence (P31652 whole entry): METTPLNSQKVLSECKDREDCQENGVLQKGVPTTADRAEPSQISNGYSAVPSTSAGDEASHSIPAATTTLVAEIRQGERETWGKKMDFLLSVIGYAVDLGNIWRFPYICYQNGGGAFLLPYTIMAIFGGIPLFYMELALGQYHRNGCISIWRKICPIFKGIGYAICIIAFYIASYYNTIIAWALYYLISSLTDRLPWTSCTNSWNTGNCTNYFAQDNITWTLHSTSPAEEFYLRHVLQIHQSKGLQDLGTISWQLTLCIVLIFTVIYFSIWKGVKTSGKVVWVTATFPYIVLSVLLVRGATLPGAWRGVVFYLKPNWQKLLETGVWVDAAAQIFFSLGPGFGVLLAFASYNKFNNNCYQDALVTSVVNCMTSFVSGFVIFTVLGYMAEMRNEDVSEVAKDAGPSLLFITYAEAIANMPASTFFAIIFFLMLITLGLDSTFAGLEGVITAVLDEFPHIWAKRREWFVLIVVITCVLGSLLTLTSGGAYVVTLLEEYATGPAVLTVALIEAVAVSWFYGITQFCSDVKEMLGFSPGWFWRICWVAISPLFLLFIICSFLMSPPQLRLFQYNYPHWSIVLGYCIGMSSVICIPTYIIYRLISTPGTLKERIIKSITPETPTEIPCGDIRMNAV
Norepinephrine transporter, sequence (Q9WTR4 whole entry): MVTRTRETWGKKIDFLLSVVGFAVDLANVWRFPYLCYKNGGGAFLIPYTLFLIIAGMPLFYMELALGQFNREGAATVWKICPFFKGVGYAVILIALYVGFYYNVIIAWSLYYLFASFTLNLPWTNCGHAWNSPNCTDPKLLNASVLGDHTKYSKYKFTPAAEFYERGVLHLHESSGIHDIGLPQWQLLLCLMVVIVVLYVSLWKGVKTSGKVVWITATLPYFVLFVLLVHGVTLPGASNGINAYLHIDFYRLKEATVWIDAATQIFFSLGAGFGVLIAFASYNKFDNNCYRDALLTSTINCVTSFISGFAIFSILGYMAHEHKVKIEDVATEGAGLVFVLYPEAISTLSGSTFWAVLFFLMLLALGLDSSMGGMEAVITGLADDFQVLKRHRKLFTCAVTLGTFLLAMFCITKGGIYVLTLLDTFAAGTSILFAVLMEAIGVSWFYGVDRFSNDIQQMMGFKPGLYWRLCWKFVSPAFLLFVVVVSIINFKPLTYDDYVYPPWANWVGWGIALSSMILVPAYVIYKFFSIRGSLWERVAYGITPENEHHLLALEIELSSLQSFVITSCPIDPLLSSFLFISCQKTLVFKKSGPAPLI

| Compound | Ki [1] [nM] | Ki [2] [nM] | pKB [3] | Log Ki [4] | Ki [5] [nM] | Log Ki [6] |
| --- | --- | --- | --- | --- | --- | --- |
| C1=NCC(Cc2cc3ccccc3o2)N1 (centres undefined) | 20 | 1000 | 6.9 | -7.9 | 63.1 | -5.6 |
| Clc1cccc2ccc(CC3CN=CN3)cc12 (centres undefined) | 25.1 | 31.6 | 7.5 | -7.5 | 20 | -6.4 |
| C1=NC[C@H](C[C@]23CCc4ccccc4C2C3)N1 (some centres undefined) | 63.1 | 50.1 | 6.8 | -7.3 | 794 | -5.9 |
| Fc1cccc2c1C=C(CC1CN=CN1)CC2 (centres undefined) | 39.8 | 79.4 | 6.8 | -7.4 | 126 | -6.3 |
| C1=NCC(CC2Cc3ccccc3C2)N1 (centres undefined) | 3.98 | 63.1 | 8.1 | -8.7 | 39.8 | -6.3 |
| Clc1cccc2c1C=C(CC1CN=CN1)CC2 (centres undefined) | 31.6 | 20 | 7.6 | -7.6 | 50.1 | -6.4 |
| C1=NC[C@]2(CC[C@@H]3Cc4ccccc4C[C@H]3C2)N1 (relative stereo) | 1.26 | 15.8 | 8.2 | -8 | 200 | -6.1 |
| CNCCC(Oc1ccc(C(F)(F)F)cc1)c1ccccc1 (centres undefined) |  |  | 7.4 |  |  |  |
| Fc1ccc2c(c1)C=C(CC1CN=CN1)CC2 (centres undefined) | 158 | 1.58 | 6.7 | -6.7 | 50.1 | -6.6 |
| CN[C@H](CC(C)C)C(=O)N[C@H]1C(=O)N[C@@H](CC(N)=O)C(=O)N[C@H]2C(=O)N[C@H]3C(=O)N[C@H](C(=O)N[C@H](C(=O)O)c4cc(O)cc(O)c4-c4cc3ccc4O)[C@H](O)c3ccc(c(Cl)c3)Oc3cc2cc(c3O[C@@H]2O[C@H](CO)[C@@H](O)[C@H](O)[C@H]2O[C@H]2C[C@](C)(N)[C@H](O)[C@H](C)O2)Oc2ccc(cc2Cl)[C@H]1O [VANCOMYCIN] |  | 50.1 | 6.7 | -6.9 | 15.8 | -6 |
| C1=NC[C@@H](C2C[C@@]23CCc2ccccc2C3)N1 (some centres undefined) | 3.16 | 2 | 8.2 | -8.2 | 100 | -6.3 |
| CCC1(c2cnc[nH]2)Cc2ccccc2C1 [ATIPAMEZOLE] | 3.16 | > 3160 |  |  | > 10000 |  |
| CCC1(c2c[nH]cn2)Cc2ccccc2C1 [ATIPAMEZOLE] |  |  | 8.9 |  |  | -5.7 |
| C1=NCC(CC2=Cc3ccccc3CC2)N1 (centres undefined) | 100 | 39.8 | 6.6 | -7 | 50.1 | -6.4 |
| Clc1cccc2c1CC(CC1CN=CN1)CC2 (centres undefined) |  | 5.01 |  | -8.8 | 100 | -6.5 |
| C1=NCC(CC2=Cc3ccccc3C2)N1 (centres undefined) |  | 79.4 |  | -7.8 | 31.6 | -5.9 |
